“And” between values parts separate entries of the source, which are not always exact repeats. Equal entries are not always repeated.
How the values were obtained:
HEK-293T = assay: Multiplex assay against HEK293T; type: toxicity, cell-based; details: human
Outline: (§1)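 Cells stained live at seeding with Hoechst33342, BioTracker Green Microtubule Cytoskeleton Dye, MitoTracker Red and Annexin V Alexa Fluor 680 were imaged on a CQ1 microscope at 37°C and 5% CO2 after compound addition. Their classification by CellPathfinder machine-learning gating ran from Hoechst high-intensity objects versus normal cells, to healthy, pyknosed or fragmented nuclei among normal cells, to mitotic or apoptotic among pyknosed cells. Tubulin, mitochondrial-mass and membrane-permeability phenotypes are per cents of healthy-nucleus cells.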

U2OS = assay: Multiplex assay against U2OS; type: toxicity, cell-based; details: human; outline: as §1
[1] = 24 h, 10 µM, compound concentration 10 uM
[2] = 48 h, 1 µM, compound concentration 1 uM
[3] = 48 h, 10 µM, compound concentration 10 uM
[4] = 12 h, 1 µM, compound concentration 1 uM
[5] = 12 h, 10 µM, compound concentration 10 uM
[6] = 24 h, 1 µM, compound concentration 1 uM

Cl.Clc1cc2cc(c1)-c1cnn3ccc(nc13)NCCOCCO2
Population Apoptotic (%) (HEK-293T; [1]): 25.26% and 16.38% | Population Fragmented Nuclei (%) (HEK-293T; [1]): 2.17% and 2.23% | Population Healthy Nuclei (%) (HEK-293T; [1]): 72.01% and 32.96% | Population Hoechst High Intensity Objects (%) (HEK-293T; [1]): 0% | Population Membrane Permeable-Phenotype (%) (HEK-293T; [1]): 0.75% and 0% | Population Mitochondria Different-Phenotype (%) (HEK-293T; [1]): 30.19% and 10.17% | Population Mitotic Cells (%) (HEK-293T; [1]): 74.74% and 83.62% | Population Normal (%) (HEK-293T; [1]): 100% | Population Pyknosed Nuclei (%) (HEK-293T; [1]): 25.82% and 64.8% | Population Tubulin-Different-Phenotype (%) (HEK-293T; [1]): 9.81% and 5.08% | Total Cell Count (HEK-293T; [1]): 368 and 179 | Population Fragmented Nuclei (%) (HEK-293T; [2]): 3.48% and 1.96% | Population Healthy Nuclei (%) (HEK-293T; [2]): 87.01% and 64.71% | Population Hoechst High Intensity Objects (%) (HEK-293T; [2]): 0% and 0.97% | Population Membrane Permeable-Phenotype (%) (HEK-293T; [2]): 5.92% and 3.03% | Population Mitochondria Different-Phenotype (%) (HEK-293T; [2]): 15.1% and 25% | Population Mitotic Cells (%) (HEK-293T; [2]): 97.71% and 83.82% | Population Normal (%) (HEK-293T; [2]): 100% and 99.03% | Population Apoptotic (%) (HEK-293T; [3]): 16.05% and 15.07% | Population Fragmented Nuclei (%) (HEK-293T; [3]): 3.95% and 2.66% | Population Healthy Nuclei (%) (HEK-293T; [3]): 86.64% and 69.58% | Population Hoechst High Intensity Objects (%) (HEK-293T; [3]): 0.12% and 0.75% | Population Membrane Permeable-Phenotype (%) (HEK-293T; [3]): 3.08% and 0% | Population Mitochondria Different-Phenotype (%) (HEK-293T; [3]): 26.54% and 19.13% | Population Mitotic Cells (%) (HEK-293T; [3]): 83.95% and 84.93% | Population Normal (%) (HEK-293T; [3]): 99.88% and 99.25% | Population Pyknosed Nuclei (%) (HEK-293T; [3]): 9.41% and 27.76% | Population Fragmented Nuclei (%) (U2OS; [4]): 3.05% and 2.1% | Population Healthy Nuclei (%) (U2OS; [4]): 88.09% and 86.01% | Population Hoechst High Intensity Objects (%) (U2OS; [4]): 0% | Population Membrane Permeable-Phenotype (%) (U2OS; [4]): 0.94% and 0.81% | Population Mitochondria Different-Phenotype (%) (U2OS; [4]): 0% and 8.94% | Population Mitotic Cells (%) (U2OS; [4]): 56.25% and 94.12% | Population Normal (%) (U2OS; [4]): 100% | Population Pyknosed Nuclei (%) (U2OS; [4]): 8.86% and 11.89% | Population Tubulin-Different-Phenotype (%) (U2OS; [4]): 0.94% and 0% | Total Cell Count (U2OS; [4]): 361 and 143 | Population Apoptotic (%) (U2OS; [5]): 35.21% and 35.71% | Population Fragmented Nuclei (%) (U2OS; [5]): 3.56% and 1.13% | Population Healthy Nuclei (%) (U2OS; [5]): 82.38% and 83.05% | Population Hoechst High Intensity Objects (%) (U2OS; [5]): 0% | Population Membrane Permeable-Phenotype (%) (U2OS; [5]): 0.96% and 3.4% | Population Mitotic Cells (%) (U2OS; [5]): 64.79% and 64.29% | Population Normal (%) (U2OS; [5]): 100% | Population Pyknosed Nuclei (%) (U2OS; [5]): 14.06% and 15.82% | Population Tubulin-Different-Phenotype (%) (U2OS; [5]): 2.16% and 1.36% | Total Cell Count (U2OS; [5]): 505 and 177 | Population Apoptotic (%) (U2OS; [6]): 43.75% and 57.89% | Population Fragmented Nuclei (%) (U2OS; [6]): 2.2% and 1.09% | Population Healthy Nuclei (%) (U2OS; [6]): 88.2% and 88.52% | Population Hoechst High Intensity Objects (%) (U2OS; [6]): 0% | Population Membrane Permeable-Phenotype (%) (U2OS; [6]): 0.68% and 3.09% | Population Mitochondria Different-Phenotype (%) (U2OS; [6]): 0% and 5.56% | Population Mitotic Cells (%) (U2OS; [6]): 56.25% and 42.11% | Population Normal (%) (U2OS; [6]): 100% | Population Pyknosed Nuclei (%) (U2OS; [6]): 9.6% and 10.38% | Population Tubulin-Different-Phenotype (%) (U2OS; [6]): 0.45% and 0% | Total Cell Count (U2OS; [6]): 500 and 183 | Population Apoptotic (%) (U2OS; [1]): 55.41% and 45% | Population Fragmented Nuclei (%) (U2OS; [1]): 1.48% and 2.62% | Population Healthy Nuclei (%) (U2OS; [1]): 86.37% and 79.91% | Population Hoechst High Intensity Objects (%) (U2OS; [1]): 0.16% and 0% | Population Membrane Permeable-Phenotype (%) (U2OS; [1]): 0.19% and 2.73% | Population Mitochondria Different-Phenotype (%) (U2OS; [1]): 0% and 4.37% | Population Mitotic Cells (%) (U2OS; [1]): 44.59% and 55% | Population Normal (%) (U2OS; [1]): 99.84% and 100% | Population Pyknosed Nuclei (%) (U2OS; [1]): 12.15% and 17.47% | Population Tubulin-Different-Phenotype (%) (U2OS; [1]): 1.33% and 2.73% | Total Cell Count (U2OS; [1]): 610 and 229 | Population Apoptotic (%) (U2OS; [2]): 47.73% and 42.42% | Population Fragmented Nuclei (%) (U2OS; [2]): 3.1% and 2.92% | Population Healthy Nuclei (%) (U2OS; [2]): 87.5% and 86.36% | Population Hoechst High Intensity Objects (%) (U2OS; [2]): 0% | Population Membrane Permeable-Phenotype (%) (U2OS; [2]): 0.98% and 3.01% | Population Mitochondria Different-Phenotype (%) (U2OS; [2]): 0% and 3.01% | Population Mitotic Cells (%) (U2OS; [2]): 52.27% and 57.58% | Population Normal (%) (U2OS; [2]): 100% | Population Pyknosed Nuclei (%) (U2OS; [2]): 9.4% and 10.71% | Population Tubulin-Different-Phenotype (%) (U2OS; [2]): 0.85% and 1.5% | Population Apoptotic (%) (U2OS; [3]): 53.64% and 54.72% | Population Fragmented Nuclei (%) (U2OS; [3]): 3.97% and 2.37% | Population Healthy Nuclei (%) (U2OS; [3]): 81.76% and 83.68% | Population Hoechst High Intensity Objects (%) (U2OS; [3]): 0.19% and 0% | Population Membrane Permeable-Phenotype (%) (U2OS; [3]): 1.39% and 4.4% | Population Mitochondria Different-Phenotype (%) (U2OS; [3]): 0.46% and 3.77% | Population Mitotic Cells (%) (U2OS; [3]): 46.36% and 45.28% | Population Normal (%) (U2OS; [3]): 99.81% and 100% | Population Pyknosed Nuclei (%) (U2OS; [3]): 14.27% and 13.95% | Population Tubulin-Different-Phenotype (%) (U2OS; [3]): 2.43% and 3.46% | Total Cell Count (U2OS; [3]): 1060 and 380

— ChEMBL document CHEMBL5724801, “EUbOPEN Chemogenomics Library - Multiplex” (2024)
